# Assay results from PubChem BioAssay.
# Unmarked numbers belong to inactive results. Inconclusive results are not listed. The source made the active and inactive calls.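 The calls were made as follows, unless noted: active = viability at or below 27.92% in each of two runs, the all-compound median minus 4 SD; inconclusive = no clear call, values can overlap the other calls; inactive = the rest.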
# Key:
# [1] = S. cerevisiae growth inhibition in permissive medium (OD615), pilot counter-assay for S. cerevisiae lifespan shortening project, permissive growth control (AID 705;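 active = growth inhibition above 25% in both replicates, a cutoff set 3 SD above the mean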); details: OD615, 24 h, at 10 µM, stronger effect = higher value
# Procedure, shortened: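 assay system = Saccharomyces cerevisiae strain carrying genetically modified DeaD replicative-lifespan system | technique = absorbance (optical density) at 615 nm | buffer or medium = permissive raffinose/galactose medium | timing = cells pre-grown 4 h, then 24 h compound exposure, 30 °C humidified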
# [2] = S. cerevisiae growth inhibition in restrictive medium, OD615, pilot screen, restrictive growth control, yeast lifespan reduction project (AID 706;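 active = growth inhibition above a set limit, 3 SD over mean compound inhibition, in both replicates, cut at about 43% in these data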;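 also: modified DeaD lifespan yeast strain shifted to restrictive glucose medium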); details: OD615, 48 h, at 10 µM, stronger effect = higher value
# Procedure, shortened: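 System: modified S. cerevisiae. Buffer or medium: CSMM-D glucose medium. Incubation: 4 h pre-growth plus 48 h compound exposure, 30 °C. Detection: absorbance (optical density) measured at 615 nm.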
# [3] = doxorubicin toxicity protection in MRP-1 cells – H69AR cells, CellTiter-Glo, duplicate, MRP-1 activator project, pilot screen (AID 807;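 active = viability increase at or above a cutoff of the median across tested compounds plus 3 SD, cut at about 8.5% in these data, passing the limit was not always enough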;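 also: compound pretreatment 18-22 h then 72 h combined with doxorubicin; 0% = doxorubicin alone and 100% = vehicle without doxorubicin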); details: H69AR viability with doxorubicin, CellTiter-Glo luminescence; at 10 µM; stronger effect = higher value
# [4] = viability of PTEN-null HCT116 cells – cell-based, HCT116 clonal line, CellTiter-Glo, pilot screen (AID 824); details: HCT116 PTEN-deleted viability, 60 h, at 10 µM, stronger effect = lower value;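 also: 0% = 20 µM Hyamine control and 100% = vehicle cell control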
# [5] = RAM pathway blockade in budding yeast – dse1pr::URA3 reporter, 5-FOA selection, pilot screen (AID 869;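 active = inhibition over a set limit, the all-compound mean plus 3 SD, in both replicate runs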;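 also: 0% = DMSO wells with no growth and 100% = 10 µM 1-NA-PP1 with full growth; RAM network block rescues cells from 5-FOA so hits raise OD615 growth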); details: S. cerevisiae dse1pr::URA3 5-FOA growth, OD615, 2 d; at 10 µM; stronger effect = higher value; strain carries analog-sensitive mutant Cbk1 kinase
# [6] = RAM signaling pathway blockade in yeast – S. cerevisiae, Pdr1DBD-CYC8 efflux-inhibited sensitized strain, primary screen (AID 1298;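 active = RAM network inhibition above 8.4% in each of two replicates, 3 SD over the compound average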;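 also: 0% = DMSO untreated cells without growth and 100% = 10 µM 1-NA-PP1 full growth; higher means more yeast growth rescued from 5-FOA killing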); details: S. cerevisiae cbk1-as DSE1-URA3 strain, 5-FOA growth OD615, 2 d; at 50 µM; stronger effect = higher value
Structure (SMILES),growth inhibition [1],growth inhibition [2],viability increase [3],viability [4],inhibition [5],RAM network inhibition [6]
Cc1ccsc1C(=O)OCC(=O)c1cc2ccccc2o1,-18.1%,-10.8%,-2.86%,97.3%,1.28%,1.03%
COc1ccc(C(=O)NC(C)c2nc3ccccc3[nH]2)cc1OC (centres undefined),-9.91%,-3.65%,-1.84%,97.9%,2.15%,4.78%
CCOC(=O)N1CCN(C(=O)c2ccc(CN(c3ccc(C)c(C)c3)S(C)(=O)=O)cc2)CC1,-11.1%,-1.85%,-2.96%,99.4%,0.115%,5.73%
O=C(c1ccco1)c1n[nH]nc1-c1ccccc1,-19.6%,-5.81%,-3.17%,102%,1.16%,1.94%
O=C(Cc1c(C(=O)O)[nH]c2ccccc12)Nc1ccc2c(c1)OCO2,-7.96%,-0.57%,-2.23%,99.7%,0.445%,2.01%
COc1ccc(-c2nc(SC)n(C)c(=O)c2C#N)cc1OC,-6.31%,-12.2%,-4.81%,87.9%,0.12%,9.22%
CC1(C)CC(=O)C=C(Nc2cc(-c3ccccc3)[nH]n2)C1,-9.89%,3.12%,-6.97%,93.4%,-0.355%,2.78%
CC(Oc1ccc(Cl)cc1)C(=O)Nc1nccs1 (centres undefined),-5.8%,-5.78%,-1.86%,87%,1.31%,2.7%
O=C(Nc1ccc(F)cc1)c1cc(S(=O)(=O)N2CCCCC2)cs1,-4.36%,5.66%,-2.46%,61.1%,2.75%,-0.1%
CCN(CC)S(=O)(=O)c1ccc2oc(C(=O)NCC3COc4ccccc4O3)c(C)c2c1 (centres undefined),-4.71%,1.48%,-7.27%,56.5%,2.5%,4.96%
Cc1ccc(S(=O)(=O)c2nc(-c3ccc(F)cc3)oc2SCC(=O)NCC2CCCO2)cc1 (centres undefined),8.03%,-4.51%,-7.96%,15.3% (active),0.69%,10.9%
Cc1nnc(NC(=O)CSc2nccn2-c2cccc(C)c2C)s1,-7.29%,11.5%,-5.19%,30.1%,0.035%,4.71%
COc1cc(NS(=O)(=O)c2ccc(NC(=O)COc3ccc(C)cc3)cc2)nc(OC)n1,-14.3%,-7.79%,-1.12%,102%,1.73%,3.5%
CCN(CC)S(=O)(=O)c1ccc2oc(C(=O)NCc3ccc(F)cc3)c(C)c2c1,-10.9%,12.4%,-6.59%,60.6%,1.37%,7.7%
O=C(CCCC(=O)N1CCCc2ccccc21)N1CCCc2ccccc21,-8.11%,-5.5%,-4.74%,95.3%,2.04%,1.5%
Cc1csc(SCC(=O)c2ccc(S(=O)(=O)N3CCOCC3)cc2)n1,0.36%,21.8%,-3.72%,98.2%,0.265%,7.03%
CC(C)CC(NC(=O)C1CCCCC1)C(=O)NCc1ccccn1 (centres undefined),1.21%,-10.9%,-4.03%,94.4%,1.04%,-0.2%
O=C(CCCOc1ccccc1)N1CCCc2ccccc21,-0.835%,-2.99%,-2.01%,92.2%,0.825%,2.37%
COc1cccc(OCCOc2cccc(/C=N/n3cnnc3)c2)c1,6.03%,21.9%,-2.71%,95.8%,1.62%,0.36%
